Calls of active or inactive are those of the source. The rule behind the calls is not given here.
What was measured:
A2780S [1] = assay: Antiproliferative activity against human A2780S cells at 30 uM after 48 hrs by MTT assay relative to control; type: functional
In short: (§1)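 Cells seeded at 3×10³/well and grown 24 h, then exposed 48 h to six final concentrations, twofold steps down from 30. MTT (5 mg/mL) was added for 2–4 h at 37 °C. Supernatant was removed, formazan dissolved in DMSO, and OD read at 570 nm. Results are given as IC50, or as percent inhibition where IC50 exceeds the top concentration. At least three runs.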

A2780/Taxol = assay: Antiproliferative activity against human A2780T cells after 48 hrs by MTT assay; type: functional, cell-based; in short: as §1
A549 = assay: Antiproliferative activity against human A549 cells after 48 hrs by MTT assay; type: functional, cell-based; settings: A549, 48 h; in short: as §1
MCF7 = assay: Antiproliferative activity against human MCF7 cells after 48 hrs by MTT assay; type: functional, cell-based; settings: MCF7, 48 h; in short: as §1
NCI-H1975 = assay: Antiproliferative activity against human NCI-H1975 cells after 48 hrs by MTT assay; type: functional, cell-based; settings: NCI-H1975, 48 h; in short: as §1
HCT-116 [2] = assay: Cell cycle arrest in human HCT116 cells assessed as accumulation at S phase at 7.5 uM after 24 hrs by propidium iodide staining-based flow cytometric method (reference value: 36.43%); type: functional
HCT-116 [3] = assay: Cell cycle arrest in human HCT116 cells assessed as accumulation at G2 phase at 7.5 uM after 24 hrs by propidium iodide staining-based flow cytometric method (reference value: 26.10%); type: functional
HCT-116 [4] = assay: Cell cycle arrest in human HCT116 cells assessed as accumulation at G1 phase at 10 uM after 24 hrs by propidium iodide staining-based flow cytometric method (reference value: 43.79%); type: functional
HCT-116 [5] = assay: Cell cycle arrest in human HCT116 cells assessed as accumulation at S phase at 10 uM after 24 hrs by propidium iodide staining-based flow cytometric method (reference value: 36.43%); type: functional
HCT-116 [6] = assay: Cell cycle arrest in human HCT116 cells assessed as accumulation at G2 phase at 10 uM after 24 hrs by propidium iodide staining-based flow cytometric method (reference value: 26.10%); type: functional
HCT-116 [7] = assay: Cell cycle arrest in human HCT116 cells assessed as accumulation at S phase at 10 uM after 48 hrs by propidium iodide staining-based flow cytometric method (reference value: 34.83%); type: functional
HCT-116 [8] = assay: Induction of apoptosis in human HCT116 cells assessed as cell shrinkage at 7.5 to 12.5 uM after 24 hrs by inverted microscopic method; type: functional, cell-based
In short: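 HCT116 at 1×10⁵/well grown 24 h, then treated 24 h (0, 7.5, 10, 12.5). Cells rinsed in PBS and fixed in 75% ethanol. Morphology was examined by inverted microscopy, then cells were stained with Hoechst 33342 for fluorescence microscopy of nuclei.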

HCT-116 [9] = assay: Induction of apoptosis in human HCT116 cells assessed as reduction in cell volume at 7.5 to 12.5 uM after 24 hrs by Hoechst 33342 staining-based fluorescence microscopic method; type: functional
In short: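 HCT116 cells (1×10⁵/well) cultured 24 h, then exposed to 0, 7.5, 10 or 12.5 μM (final) for 24 h. Rinsed in PBS, fixed in 75% ethanol and checked by inverted microscopy. Then stained with Hoechst 33342 (2 μg/mL in PBS) and scored for apoptotic nuclear morphology under fluorescence microscopy.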

HCT-116 [10] = assay: Cell cycle arrest in human HCT116 cells assessed as accumulation at sub G1 phase at 10 uM after 24 hrs by propidium iodide staining-based flow cytometric method (reference value: 1.73%); type: functional
HCT-116 [11] = assay: Cell cycle arrest in human HCT116 cells assessed as accumulation at sub G1 phase at 12.5 uM after 48 hrs by propidium iodide staining-based flow cytometric method (reference value: 0.86%); type: functional
HCT-116 [12] = assay: Induction of apoptosis in human HCT116 cells assessed as early apoptotic cells at 7.5 uM after 24 hrs by annexin V-FITC/propidium iodide staining-based flow cytometric method (reference value: 1.9%); type: functional
HCT-116 [13] = assay: Induction of apoptosis in human HCT116 cells assessed as necrotic cells at 7.5 uM after 24 hrs by annexin V-FITC/propidium iodide staining-based flow cytometric method (reference value: 1.85%); type: functional
In short: (§2)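 HCT116 cells seeded at 1×10⁶ cells/mL in 6-well plates for 24 h, then exposed to 0, 7.5, 10 or 12.5 μM for a further 24 h or 48 h. Cells washed twice in PBS, then stained with Annexin V-FITC plus PI (100 μg/mL stock) in binding buffer (10 mM HEPES, pH 7.4, 2.5 mM CaCl₂) for 30 min at room temperature in the dark. Early and late apoptotic fractions gated by flow cytometry.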

HCT-116 [14] = assay: Induction of apoptosis in human HCT116 cells assessed as early apoptotic cells at 10 uM after 24 hrs by annexin V-FITC/propidium iodide staining-based flow cytometric method (reference value: 1.9%); type: functional
HCT-116 [15] = assay: Induction of apoptosis in human HCT116 cells assessed as early apoptotic cells at 12.5 uM after 24 hrs by annexin V-FITC/propidium iodide staining-based flow cytometric method (reference value: 1.9%); type: functional
HCT-116 [16] = assay: Induction of apoptosis in human HCT116 cells assessed as necrotic cells at 12.5 uM after 24 hrs by annexin V-FITC/propidium iodide staining-based flow cytometric method (reference value: 1.85%); type: functional; in short: as §2
HCT-116 [17] = assay: Induction of apoptosis in human HCT116 cells assessed as early apoptotic cells at 7.5 uM after 48 hrs by annexin V-FITC/propidium iodide staining-based flow cytometric method (reference value: 1.6%); type: functional
HCT-116 [18] = assay: Induction of apoptosis in human HCT116 cells assessed as necrotic cells at 7.5 uM after 48 hrs by annexin V-FITC/propidium iodide staining-based flow cytometric method (reference value: 2.29%); type: functional; in short: as §2
HCT-116 [19] = assay: Induction of apoptosis in human HCT116 cells assessed as late apoptotic cells at 10 uM after 48 hrs by annexin V-FITC/propidium iodide staining-based flow cytometric method (reference value: 1.06%); type: functional
HCT-116 [20] = assay: Induction of apoptosis in human HCT116 cells assessed as early apoptotic cells at 12.5 uM after 48 hrs by annexin V-FITC/propidium iodide staining-based flow cytometric method (reference value: 1.6%); type: functional
[21] = target: E3 ubiquitin-protein ligase Mdm2 (Homo sapiens) (UniProt Q00987); assay: Inhibition of MDM2-mediated p53 degradation in human HCT116 cells assessed as increase in p53 levels at 7.5 to 12.5 uM after 24 hrs by Western blot method; type: cell-based
In short: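 Treated HCT116 cells lysed on ice in RIPA buffer with 1% protease inhibitor cocktail. Lysates cleared at 13000 g for 20 min at 4 °C and protein measured by BCA. Equal protein amounts run on SDS-PAGE, transferred to PVDF and probed with primary then HRP secondary antibodies. Bands detected by enhanced chemiluminescence; 24 h treatment.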

A2780S [22] = assay: Antiproliferative activity against human A2780S cells at 7.5 uM after 48 hrs by MTT assay relative to control; type: functional; in short: as §1
A2780S [23] = assay: Antiproliferative activity against human A2780S cells at 3.75 uM after 48 hrs by MTT assay relative to control; type: functional; in short: as §1

E3 ubiquitin-protein ligase Mdm2 (Homo sapiens), sequence (Q00987 whole entry, looked up): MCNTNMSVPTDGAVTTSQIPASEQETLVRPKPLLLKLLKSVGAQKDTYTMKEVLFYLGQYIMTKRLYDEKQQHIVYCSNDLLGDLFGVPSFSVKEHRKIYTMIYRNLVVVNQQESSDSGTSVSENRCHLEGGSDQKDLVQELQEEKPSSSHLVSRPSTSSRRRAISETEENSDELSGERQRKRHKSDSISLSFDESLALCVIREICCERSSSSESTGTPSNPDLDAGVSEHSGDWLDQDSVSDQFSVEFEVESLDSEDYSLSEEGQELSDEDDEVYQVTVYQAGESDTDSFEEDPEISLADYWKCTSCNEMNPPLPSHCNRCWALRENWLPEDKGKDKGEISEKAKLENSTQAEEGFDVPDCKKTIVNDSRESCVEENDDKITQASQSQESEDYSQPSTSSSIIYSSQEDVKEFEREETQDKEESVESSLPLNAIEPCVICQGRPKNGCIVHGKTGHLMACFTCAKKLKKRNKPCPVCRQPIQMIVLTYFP

## C[C@@H]1Oc2ccc3ccccc3c2[C@@H]2[C@@H]1C=C(C=O)[C@@H](C)[C@]21C(=O)Nc2ccccc21
A2780S [1]
  inhibition at 30 µM: 83.8 to 85.1%
A2780/Taxol
  IC50: 23.4 µM
A549
  IC50: 18.3 µM
MCF7
  IC50: 16.2 µM
NCI-H1975
  IC50: 13.7 µM
HCT-116 [2]
  Activity: 32.56%
HCT-116 [3]
  Activity: 28.5%
HCT-116 [4]
  Activity: 75.18%
HCT-116 [5]
  Activity: 7.13%
HCT-116 [6]
  Activity: 21.05%
HCT-116 [7]
  Activity: 18.5%
HCT-116 [8]
  Activity: Active
HCT-116 [9]
  Activity: Active
HCT-116 [10]
  Activity: 15.92%
HCT-116 [11]
  Activity: 64.26%
HCT-116 [12]
  Activity: 3.78%
HCT-116 [13]
  Activity: 1.6%
HCT-116 [14]
  Activity: 11.32%
HCT-116 [15]
  Activity: 33.2%
HCT-116 [16]
  Activity: 2.21%
HCT-116 [17]
  Activity: 4.18%
HCT-116 [18]
  Activity: 2.02%
HCT-116 [19]
  Activity: 8.18%
HCT-116 [20]
  Activity: 47.17%
[21]
  inhibition: Active
A2780S [22]
  inhibition at 7.5 µM: 50 to 58.1%
A2780S [23]
  inhibition at 3.75 µM: 17.7 to 24.1%

From ChEMBL document CHEMBL4000211, “Discovery of novel polycyclic spiro-fused carbocyclicoxindole-based anticancer agents” (Eur J Med Chem, 2017)
